Laboratory results published in ChEMBL document CHEMBL1123142, “1,2,4-Triazolo[4,3-a]quinoxaline-1,4-diones as antiallergic agents” (J Med Chem, 1985).
Several values for one entry are separate records, joined by “and”; a condition that tells them apart may be missing. Identical values can stand only once.

Species on record: Rattus norvegicus
Test: Concentration required to inhibit Antigen-induced release of Histamine from rat mast cells at 100 uM
Type: functional
Settings: Mast cell

SMILES	inhibition at 100 µM [%]
COC(=O)n1nc2c(=O)n(C)c3ccccc3n2c1=O	30
CCCn1c(=O)c2nn(CC(=O)OCC)c(=O)n2c2ccc(Cl)cc21	20
Oc1nc2ccccc2n2c(O)nnc12	20
Cn1c(=O)c2nnc(O)n2c2ccc(O)cc21	29
C=CCn1nc2c(=O)n(CCC)c3cc(Cl)ccc3n2c1=O	20
Cn1c(=O)c2nn(S(C)(=O)=O)c(=O)n2c2ccccc21	2
Cn1nc2c(=O)n(C)c3ccccc3n2c1=O	30

The compounds below were run on Rattus norvegicus (assay: Effective dose against IgE-mediated cutaneous anaphylaxis in the rat after ip administration). Settings: not given.
Type: functional

SMILES	ED50 [mg/kg]
O=C([O-])c1cc(=O)c2c(OCC(O)COc3cccc4oc(C(=O)[O-])cc(=O)c34)cccc2o1.[Na+].[Na+] [CROMOLYN SODIUM]	6

The compounds below were run on Rattus norvegicus (assay: Effective dose against IgE-mediated cutaneous anaphylaxis in the rat after peroral administration). Settings: po.
Type: functional
How it was run: (§1)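 Rats immunized i.m. with ovalbumin plus aluminum hydroxide, plus B. pertussis i.p., gave IgE antiovalbumin serum. Naive male Sprague-Dawley rats were sensitized intradermally at dorsal sites (1:20), with 48 h latency. Compound was given orally in 1% methylcellulose, 10 min before i.v. challenge with 4 mg ovalbumin in 1% Evans blue. Blued wheal areas were read at 30 min. Groups of 4–8; mean ± SE, Student's t test.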

SMILES	ED50 [mg/kg]
Cn1c(=O)c2nnc(O)n2c2ccccc21	6
Cn1c(=O)c2nnc(O)n2c2ccc(C(F)(F)F)cc21	12
CCCn1c(=O)c2nnc(O)n2c2ccc(Cl)cc21	3
CCCn1c(=O)c2nnc(O)n2c2ccccc21	3
CCCn1c(=O)c2nn(C)c(=O)n2c2ccc(Cl)cc21	> 100
Cn1c(=O)c2nnc(O)n2c2ccc(Cl)cc21	> 125
CCCn1c(=O)c2nn(C(=O)/C=C/c3ccccc3)c(=O)n2c2ccc(Cl)cc21	> 100

These compounds were tested on Rattus norvegicus (assay: Percent inhibitory activity in rat passive cutaneous anaphylaxis test at a dose of 25 mg/kg administered perorally). Settings: Rattus norvegicus, po.
Type: functional
How it was run: as §1

SMILES	inhibition in vivo at 25 mg/kg [%]
Cc1cccc2c1n(C)c(=O)c1nnc(O)n12	35
Cn1c(=O)c2nnc(O)n2c2ccccc21	38
COc1ccc2c(c1)n(C)c(=O)c1nnc(O)n12	10
CC(=O)n1nc2c(=O)n(C)c3cc(C)c(C)cc3n2c1=O	26
Cn1c(=O)c2nnc(O)n2c2ccc(C(F)(F)F)cc21	52
CCCn1c(=O)c2nnc(O)n2c2ccc(Cl)cc21	53
COc1cc2c(c(Cl)c1OC)n(C)c(=O)c1nnc(O)n12	27
Cn1c(=O)c2nnc(O)n2c2cc(Cl)ccc21	42
Oc1nc2ccccc2n2c(O)nnc12	40
CCCn1c(=O)c2nnc(O)n2c2ccccc21	58
Cn1c(=O)c2nnc(O)n2c2ccc(O)cc21	20
CC(=O)c1ccc2c(c1)n(C)c(=O)c1nnc(O)n12	49
Cn1c(=O)c2nn(S(C)(=O)=O)c(=O)n2c2ccccc21	25
Cn1c(=O)c2nnc(O)n2c2ccc(Cl)cc21	22
Cn1nc2c(=O)n(C)c3ccccc3n2c1=O	0
CC(=O)n1nc2c(=O)n(C(C)=O)c3ccccc3n2c1=O	36
Cc1ccc2c(c1)n(C)c(=O)c1nnc(O)n12	18
CCCn1c(=O)c2nn(C(=O)/C=C/c3ccccc3)c(=O)n2c2ccc(Cl)cc21	38

Same assay, conditions: route oral, 25 mg/kg

SMILES	Inhibition
CC(=O)n1nc2c(=O)n(C)c3ccccc3n2c1=O	27% and 63%
Cc1cccc2c1n(C)c(=O)c1nnc(O)n12	53%
Cn1c(=O)c2nnc(O)n2c2ccc(C(F)(F)F)cc21	69%

What follows are compounds tested on Rattus norvegicus (assay: Percent inhibitory activity in rat passive cutaneous anaphylaxis test at a dose of 25 mg/kg, ip). Settings: route intraperitoneal.
Type: functional

SMILES	inhibition in vivo at 25 mg/kg [%]
CCCn1c(=O)c2nn(CC(=O)OCC)c(=O)n2c2ccc(Cl)cc21	14
CCCn1c(=O)c2nn(C(C)=O)c(=O)n2c2ccc(Cl)cc21	42

Each compound was assayed on Rattus norvegicus (assay: Percent inhibitory activity in rat passive cutaneous anaphylaxis test at a dose of 10 mg/kg administered perorally). Settings: route oral.
Type: functional
How it was run: as §1

SMILES	inhibition in vivo at 10 mg/kg [%]
Cn1c(=O)c2nnc(O)n2c2ccccc21	56
CCCn1c(=O)c2nnc(O)n2c2ccccc21	84

Species on record: Rattus norvegicus
Test: Concentration required to inhibit Antigen-induced release of Histamine from rat mast cells
Type: functional, cell-based
Settings: read-out: I50

IC50 [µM]	SMILES
12	Cc1cc2c(cc1C)n1c(O)nnc1c(=O)n2C
25	CC(=O)n1nc2c(=O)n(C)c3ccccc3n2c1=O
17	Cc1cccc2c1n(C)c(=O)c1nnc(O)n12
40	Cn1c(=O)c2nnc(O)n2c2ccccc21
3	COc1ccc2c(c1)n(C)c(=O)c1nnc(O)n12
43	CC(=O)n1nc2c(=O)n(C)c3cc(C)c(C)cc3n2c1=O
1	Cn1c(=O)c2nnc(O)n2c2ccc(C(F)(F)F)cc21
0.4	CCCn1c(=O)c2nnc(O)n2c2ccc(Cl)cc21
35	COc1cc2c(c(Cl)c1OC)n(C)c(=O)c1nnc(O)n12
0.4	Cn1c(=O)c2nnc(O)n2c2cc(Cl)ccc21
8	CCCn1c(=O)c2nnc(O)n2c2ccccc21
0.1	CCCn1c(=O)c2nn(C(C)=O)c(=O)n2c2ccc(Cl)cc21
1	CC(=O)c1ccc2c(c1)n(C)c(=O)c1nnc(O)n12
1	CCCn1c(=O)c2nn(C)c(=O)n2c2ccc(Cl)cc21
10	Cn1c(=O)c2nnc(O)n2c2ccc(Cl)cc21
10	CC(=O)n1nc2c(=O)n(C(C)=O)c3ccccc3n2c1=O
6	Cc1ccc2c(c1)n(C)c(=O)c1nnc(O)n12
1	CCCn1c(=O)c2nn(C(=O)/C=C/c3ccccc3)c(=O)n2c2ccc(Cl)cc21
